Data: ChEMBL document CHEMBL1143023, “Chemical synthesis and biological activities of 16alpha-derivatives of 5alpha-androstane-3alpha,17beta-diol as antiandrogens” (2007)
Activity calls are given as the source filed them. The calls are words filed in the database; no cut-off is given here.

Columns and labels:
[1] = Inhibition of DHT-stimulated proliferation of androgen sensitive AR+ Shionogi cells at 0.1 uM; assay type: functional; conditions: Mus musculus
[2] = Inhibition of DHT-stimulated proliferation of androgen sensitive AR+ Shionogi cells at 1 uM; assay type: functional; conditions: Mus musculus
[3] = Proliferative activity on androgen sensitive AR+ Shionogi cells at 0.1 uM relative to DHT; assay type: functional, Mus musculus
Outline: (§1)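 AR+ Shionogi cells were given test compound alone, without DHT, for 10 days. Growth was read as DNA content by a modified Fiszer-Szafarz method. Stimulation % = 100 × [DNA(compound) − DNA(control)]/[DNA(DHT) − DNA(control)], with 0.3 nM DHT set as 100%. One experiment in triplicate.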

PC-3 [4] = assay: Reduction of non-androgen sensitive AR- PC3 cell growth at 1 uM; assay type: functional, cell-based
Outline: (§2)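 PC-3 human prostate carcinoma (AR−) cells from passage 28 were allowed to adhere for 24 h. Medium was then changed to MEM with 2% charcoal-stripped FBS containing compound from 1000-fold ethanol stocks; the vehicle control was 0.1% EtOH. Cells grew 9 days at 37 °C, 5% CO2, with medium changes every 2–3 days. DNA content was measured; triplicate wells.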

[5] = Stimulation of androgen sensitive AR+ Shionogi cell proliferation at 1 uM; assay type: functional, Mus musculus; outline: as §1
PC-3 [6] = assay: Reduction of non-androgen sensitive AR- PC3 cell growth at 0.3 uM; assay type: functional, cell-based; outline: as §2

Compound | inhibition at 0.1 µM [1] [%] | inhibition at 1 µM [2] [%] | Activity [3] [%] | Activity (PC-3 [4]) | Activity [5] [%] | Activity (PC-3 [6])
C[C@]12CC[C@@H](O)C[C@@H]1CC[C@@H]1[C@@H]2CC[C@]2(C)[C@@H](O)[C@H](CCCN=[N+]=[N-])C[C@@H]12 | 58 | 89 | 0 |  |  | 
C[C@]12CC[C@@H](O)C[C@@H]1CC[C@@H]1[C@@H]2CC[C@]2(C)[C@@H](O)[C@H](CCCO)C[C@@H]12 | 16 | 35 | 0 |  |  | 
C[C@]12CCC(=O)C[C@@H]1CC[C@@H]1[C@@H]2CC[C@]2(C)[C@@H](O)[C@H](CCCSC#N)C[C@@H]12 | 0 | 45 | 21 |  |  | 
C[C@]12CC[C@@H](O)C[C@@H]1CC[C@@H]1[C@@H]2CC[C@]2(C)[C@@H](O)[C@H](CCCSC#N)C[C@@H]12 | 2 | 50 | 5 |  |  | 
C[C@]12CC[C@H]3[C@@H](CCC4CC(=O)CC[C@@]43C)[C@@H]1C[C@@H](CCCI)[C@@H]2O (stereo partly specified) | 41 | 76 | 22 |  |  | 
C[C@]12CC[C@H]3[C@@H](CCC4CC(=O)CC[C@@]43C)[C@@H]1C[C@@H](CCCCl)[C@@H]2O (stereo partly specified) | 44 | 42 | 36 | inactive | 52 | inactive
C[C@]12CC[C@@H](O)C[C@@H]1CC[C@@H]1[C@@H]2CC[C@]2(C)[C@@H](O)[C@H](CCCOCc3ccc(Br)cc3)C[C@@H]12 | 0 | 7 | 163 |  |  | 
C[C@]12CCC(=O)C[C@@H]1CC[C@@H]1[C@@H]2CC[C@]2(C)[C@@H](O)[C@H](CCCOCc3ccc(Br)cc3)C[C@@H]12 | 0 | 0 | 153 |  |  | 
C[C@]12CC[C@@H](O)C[C@@H]1CC[C@@H]1[C@@H]2CC[C@]2(C)[C@@H](O)[C@H](CCCCl)C[C@@H]12 | 67 | 94 | 0 | inactive |  | inactive
C[C@]12CC[C@@H](O)C[C@@H]1CC[C@@H]1[C@@H]2CC[C@]2(C)[C@@H](O)[C@H](CCCN)C[C@@H]12 | 0 | 0 | 1 |  |  | 
C[C@]12CC[C@H]3[C@@H](CCC4CC(=O)CC[C@@]43C)[C@@H]1C[C@@H](CCCN=[N+]=[N-])[C@@H]2O (stereo partly specified) | 73 | 58 | 33 |  |  | 
C[C@]12CC[C@H]3[C@@H](CCC4CC(=O)CC[C@@]43C)[C@@H]1C[C@@H](CCCO)[C@@H]2O (stereo partly specified) | 54 | 46 | 9 |  |  | 
C[C@]12CC[C@@H](O)C[C@@H]1CC[C@@H]1[C@@H]2CC[C@]2(C)[C@@H](O)[C@H](CCCF)C[C@@H]12 | 44 | 70 | 0 |  |  | 
C[C@]12CC[C@@H](O)C[C@@H]1CC[C@@H]1[C@@H]2CC[C@]2(C)[C@@H](O)[C@H](CCCBr)C[C@@H]12 | 46 | 80 | 0 |  |  | 
C[C@]12CC[C@@H](O)C[C@@H]1CC[C@@H]1[C@@H]2CC[C@]2(C)[C@@H](O)[C@H](CCCI)C[C@@H]12 | 36 | 90 | 0 |  |  | 
CO[C@@H]1CC[C@@]2(C)[C@@H](CC[C@@H]3[C@@H]2CC[C@]2(C)[C@@H](O)[C@H](CCCI)C[C@@H]32)C1 | 0 | 46 | 0 |  |  | 
CC(C)(O)C(=O)Nc1ccc([N+](=O)[O-])c(C(F)(F)F)c1 [HYDROXYFLUTAMIDE] | 67 | 100 | 0 |  |  | 
